From paper PMC5302092 (Cell, 2017)
Residues, ends and D or L forms follow the SMILES beside them. *: point of attachment. Octanoyl = CCCCCCCC(=O)*

How the values were obtained:
cathepsin S = cathepsin S (Homo sapiens, UniProt P25774); test: in vitro protease inhibition assay, cathepsin S; format: biochemical; conditions: read-out: activity against cathepsin S (IC50)
Procedure, shortened: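 Commercial cathepsin S pre-activated for 2 h at 10 μg/ml in 50 mM MES pH 5.5 with 5 mM DTT, then diluted to 100 ng/ml. Assayed with 10 μM z-FR-AMC, which was added last to the enzyme/test compound mix; final DMSO below 5%. Fluorogenic read-out; leupeptin as positive control. Normalized activity data fitted to give IC50.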

cathepsin L = cathepsin L (Homo sapiens, UniProt P07711); test: in vitro protease inhibition assay, cathepsin L; format: biochemical; conditions: result in words
Procedure, shortened: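 Commercial cathepsin L (0.02 μg/ml) in 50 mM MES pH 5.5 with 5 mM DTT. Substrate z-FR-AMC at 20 μM added last to the enzyme/test compound mix; final DMSO below 5%. Fluorescence read-out; leupeptin as positive control. Normalized activity data were curve-fitted.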

[1] = biological target: cathepsin C (CTSC) catalytic cysteine Cys258 (Homo sapiens, UniProt P53634); test: competitive isoTOP-ABPP, THP-1 membrane fraction, cathepsin C; format: binding
Procedure, shortened: (§1)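 THP-1 cells grown in RPMI with 10% FBS, penicillin, streptomycin, glutamine and 50 μM βME (37 °C, 5% CO2, <10 passages). Differentiated with 200 nM PMA for 18 h, then 3 more days. Sonicated lysate spun at 100,000 g for 45 min; membrane fraction set to 1.5 mg/mL. Test compound (final 25 μM, 2.5 μM or 250 nM) or 1% TFA water vehicle for 30 min, then 100 μM IA-alkyne for 30 min, ambient temperature.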

cathepsin S (CTSS) = cathepsin S (CTSS) (Homo sapiens, UniProt P25774); test: competitive isoTOP-ABPP, THP-1 membrane fraction, cathepsin S; format: binding
Procedure, shortened: as §1

cathepsin H (CTSH) = biological target: T1, cathepsin H (CTSH) (Homo sapiens, UniProt P09668); test: competitive isoTOP-ABPP, THP-1 membrane fraction, cathepsin H; format: binding; conditions: 250 nM, THP-1 membranes
T1 sequence (P09668 98-335): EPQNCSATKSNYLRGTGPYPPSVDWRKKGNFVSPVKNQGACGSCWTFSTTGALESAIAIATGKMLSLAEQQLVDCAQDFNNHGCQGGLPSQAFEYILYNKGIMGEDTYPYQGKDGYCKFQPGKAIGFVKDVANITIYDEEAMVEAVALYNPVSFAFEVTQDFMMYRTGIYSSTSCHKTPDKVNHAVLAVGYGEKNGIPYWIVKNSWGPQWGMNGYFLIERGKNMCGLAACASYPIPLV
Procedure, shortened: as §1

[2] = biological target: cathepsin L (CTSL1) catalytic cysteine Cys138 (Homo sapiens, UniProt P07711); test: competitive isoTOP-ABPP, THP-1 membrane fraction, cathepsin L; format: binding; conditions: 250 nM, THP-1 membranes; R > 5 = targeted
Procedure, shortened: as §1

cathepsin Z (CTSZ) = cathepsin Z (CTSZ) (Homo sapiens, UniProt Q9UBR2); test: competitive isoTOP-ABPP, THP-1 membrane fraction, cathepsin Z; format: binding
Procedure, shortened: as §1

[3] = competitive isoTOP-ABPP, proteome-wide cysteine selectivity; format: binding, human; conditions: THP-1, Ramos, H1975 proteomes
Procedure, shortened: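 Proteomes came from THP-1 (RPMI, 10% FBS, βME, PMA-differentiated), Ramos (RPMI, 10% FBS) and H1975 (DMEM, 20% FBS) cells. Sonicated and split at 100,000 g into soluble and membrane fractions (1.5 mg/mL); some lysed into sodium acetate at pH 5 or 5.5. Test compound or vehicle for 30 min, then 100 μM IA-alkyne for 30 min, then isotopic biotin-tag click, enrichment, trypsin/TEV digests and LC-MS/MS. Cysteines with heavy/light MS1 ratio R > 5 called targeted.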

cathepsin B (CTSB) = cathepsin B (CTSB) (Homo sapiens, UniProt P07858); test: competitive isoTOP-ABPP, THP-1 membrane fraction, cathepsin B; format: binding; conditions: 250 nM, THP-1 membranes
Procedure, shortened: as §1

Chain of cathepsin Z (CTSZ) (Q9UBR2 62-303): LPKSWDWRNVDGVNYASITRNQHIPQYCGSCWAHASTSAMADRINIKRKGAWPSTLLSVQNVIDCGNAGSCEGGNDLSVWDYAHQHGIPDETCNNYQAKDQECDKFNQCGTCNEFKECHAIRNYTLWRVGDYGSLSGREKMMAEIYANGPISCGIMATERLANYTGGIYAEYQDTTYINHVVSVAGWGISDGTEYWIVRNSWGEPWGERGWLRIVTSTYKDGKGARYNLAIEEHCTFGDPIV
Chain of cathepsin S (CTSS) (P25774 115-331): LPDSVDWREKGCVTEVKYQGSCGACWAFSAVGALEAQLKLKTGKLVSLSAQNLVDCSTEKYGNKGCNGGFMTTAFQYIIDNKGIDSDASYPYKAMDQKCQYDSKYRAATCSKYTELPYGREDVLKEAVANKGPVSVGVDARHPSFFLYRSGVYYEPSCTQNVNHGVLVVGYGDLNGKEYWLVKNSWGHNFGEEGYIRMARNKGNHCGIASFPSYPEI
Chain of cathepsin C (CTSC) catalytic cysteine Cys258 (P53634 25-463): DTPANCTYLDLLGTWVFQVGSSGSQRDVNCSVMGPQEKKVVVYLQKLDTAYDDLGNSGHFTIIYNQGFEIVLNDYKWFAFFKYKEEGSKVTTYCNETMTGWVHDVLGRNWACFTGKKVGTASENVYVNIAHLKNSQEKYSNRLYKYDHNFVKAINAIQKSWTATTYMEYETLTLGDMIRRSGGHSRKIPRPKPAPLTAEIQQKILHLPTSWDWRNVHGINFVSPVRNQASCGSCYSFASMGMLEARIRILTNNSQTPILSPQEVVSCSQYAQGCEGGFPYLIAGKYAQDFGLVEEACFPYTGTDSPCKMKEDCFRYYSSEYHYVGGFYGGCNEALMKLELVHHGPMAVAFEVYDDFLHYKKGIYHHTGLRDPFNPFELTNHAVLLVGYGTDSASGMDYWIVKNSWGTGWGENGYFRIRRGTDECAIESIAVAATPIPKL
Chain of cathepsin S (P25774 115-331, species assumed): as the sequence (P25774 115-331) above
Chain of cathepsin L (CTSL1) catalytic cysteine Cys138 (P07711 114-333): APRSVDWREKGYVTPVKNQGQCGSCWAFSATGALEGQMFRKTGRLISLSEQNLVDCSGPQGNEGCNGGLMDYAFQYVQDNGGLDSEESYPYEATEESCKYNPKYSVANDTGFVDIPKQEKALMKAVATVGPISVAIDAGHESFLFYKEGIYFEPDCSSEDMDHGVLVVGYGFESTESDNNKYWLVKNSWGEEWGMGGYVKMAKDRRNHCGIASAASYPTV
Chain of cathepsin L (P07711 114-333, species assumed): as the sequence (P07711 114-333) above

Row | IC50 (cathepsin S) | inhibitory activity against cathepsin L (IC50) (cathepsin L) | R value (heavy/light MS1 ratio), CTSC catalytic cysteine Cys258 ([1]; 250 nM, THP-1 membranes) | R value (heavy/light MS1 ratio), CTSC ([1]; 25 μM, THP-1) | R value (heavy/light MS1 ratio), CTSS (cathepsin S (CTSS); 250 nM, THP-1 membranes) | R value (heavy/light MS1 ratio), CTSS (cathepsin S (CTSS); 25 μM, THP-1) | R value (heavy/light MS1 ratio), CTSH (cathepsin H (CTSH)) | R value (heavy/light MS1 ratio), blockade of IA-alkyne labeling of CTSL1 Cys138 [2] | R value (heavy/light MS1 ratio), CTSZ (cathepsin Z (CTSZ); 250 nM, THP-1 membranes) | R value (heavy/light MS1 ratio), CTSZ (cathepsin Z (CTSZ); 25 μM, THP-1) | R value (heavy/light MS1 ratio), CTSB (cathepsin B (CTSB)) | Compound | R value (heavy/light MS1 ratio), non-cathepsin cysteines (no additional targets) [3]
1 | 13 nM | undetectable activity |  |  |  |  |  |  |  |  |  | CCCCCCCC(=O)N[C@@H](CCSC)C(=O)N[C@H](C=O)Cc1ccccc1 [Compound 16, N-octanoyl-Met-Phe-H] (Octanoyl-Met-Phe-aldehyde) | 
2 |  |  | > 2.78 | > 5 | < 2.0 | > 5 | < 2.0 | > 20 | < 2.0 | > 5 | < 2.0 | N[C@@H](Cc1ccccc1)C(=O)N[C@H](C=O)Cc1ccccc1 [Phe-Phe-H] (H-Phe-Phe-aldehyde) | < 2.0
